Laboratory results from ChEMBL document CHEMBL1130229, “Synthesis and antimalarial activity in vitro and in vivo of a new ferrocene-chloroquine analogue” (J Med Chem, 1997).

Legend:
Plasmodium falciparum [1] = experiment: In vitro antimalarial activity against Plasmodium falciparum FG1; assay type: functional, organism-based
Summary of the method: (§1)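 Young trophozoite-stage P. falciparum cultures were exposed to drug at 0.001–10 μg/mL for 48 h, in triplicate. [³H]hypoxanthine uptake by schizonts was measured by scintillation counting, with drug-free cultures as controls. IC50 was taken from the regression line through mean dpm between maximum and minimum values, and given as mean and SD over n experiments.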

Plasmodium falciparum [2] = experiment: In vitro antimalarial activity against Plasmodium falciparum FCM17 parasite; assay type: functional, organism-based; summary of the method: as §1
Plasmodium falciparum [3] = experiment: In vitro antimalarial activity against Plasmodium falciparum FG2 parasite; assay type: functional, organism-based; summary of the method: as §1
[4] = Compound was tested antimalarial activity in mice (Mus musculus), infected with Plasmodium berghei N., activity is expressed as the mortality rate at a concentration of 10 mg/kg. in experiment 1; 0 out of 5; assay type: ADME, organism-based; parameters: dose 10 mg/kg; conditions: in vivo
Plasmodium falciparum [5] = experiment: In vitro antimalarial activity against Plasmodium falciparum FG4; assay type: functional, organism-based; summary of the method: as §1
Plasmodium falciparum [6] = experiment: In vitro antimalarial activity against Plasmodium falciparum FCM6; assay type: functional, organism-based; summary of the method: as §1
Plasmodium falciparum [7] = experiment: In vitro antimalarial activity against Plasmodium falciparum SGE2; assay type: functional, organism-based; summary of the method: as §1
Plasmodium falciparum [8] = experiment: In vitro antimalarial activity against Plasmodium falciparum FG3; assay type: functional, organism-based; summary of the method: as §1
[9] = Compound was tested antimalarial activity in mice (Mus musculus), infected with Plasmodium berghei N., activity is expressed as the mortality rate at a concentration of 1 mg/kg. in experiment 1; 5 out of 5; assay type: ADME, organism-based; parameters: dose 1 mg/kg; conditions: in vivo
Mus musculus [10] = experiment: Compound was tested for the antimalarial activity in mice (Mus musculus), infected with Plasmodium berghei N., activity is expressed as the percent of parasitaemia observed in mice (Mus musculus) at end of 4 day test at a concentration of 1 mg/kg in experiment 1; assay type: functional, organism-based; parameters: dose 1 mg/kg
Summary of the method: (§2)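 4-day suppressive test in female Swiss mice (25 g), infected at day 0 with 10⁷ parasitized RBC from a donor at 20–30% parasitemia. Drug given subcutaneously in PBS once daily, days 0–3; dose in chloroquine base equivalents. Controls received PBS. Parasitemia was counted on 1000 RBC in Giemsa-stained thin films at day 4 and expressed as percent of control-mouse parasitemia.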

Mus musculus [11] = experiment: Compound was tested for the antimalarial activity in mice (Mus musculus), infected with Plasmodium yoelii NS., activity is expressed as the percent of parasitaemia observed in mice (Mus musculus) at end of 4-day test at a concentration of 1 mg/kg in experiment 2; assay type: functional, organism-based; parameters: dose 1 mg/kg; summary of the method: as §2
Mus musculus [12] = experiment: Compound was tested for the antimalarial activity in mice (Mus musculus), infected with Plasmodium berghei N., activity is expressed as the percent of parasitaemia observed in mice (Mus musculus) at end of 4-day test at a concentration of 1 mg/kg in experiment 2; assay type: functional, organism-based; parameters: dose 1 mg/kg; summary of the method: as §2
Mus musculus [13] = experiment: Compound was tested for the antimalarial activity in mice (Mus musculus), infected with Plasmodium berghei N., activity is expressed as the percent of parasitaemia observed in mice (Mus musculus) at end of 4 day test at a concentration of 10 mg/kg in experiment 2; assay type: functional, organism-based; parameters: dose 10 mg/kg; summary of the method: as §2
Mus musculus [14] = experiment: Compound was tested for the antimalarial activity in mice (Mus musculus), infected with Plasmodium yoelii NS., activity is expressed as the percent of parasitaemia observed in mice (Mus musculus) at end of 4-day test at a concentration of 1 mg/kg in experiment 1; assay type: functional, organism-based; parameters: dose 1 mg/kg; summary of the method: as §2
Mus musculus [15] = experiment: Compound was tested for the antimalarial activity in mice (Mus musculus), infected with Plasmodium yoelii NS., activity is expressed as the percent of parasitaemia observed in mice (Mus musculus) at end of 4-day test at a concentration of 10 mg/kg in experiment 2; assay type: functional, organism-based; parameters: dose 10 mg/kg; summary of the method: as §2
Mus musculus [16] = experiment: Compound was tested for the antimalarial activity in mice (Mus musculus), infected with Plasmodium berghei N., activity is expressed as the percent of parasitaemia observed in mice (Mus musculus) at end of 4-day test at a concentration of 10 mg/kg in experiment 1; assay type: functional, organism-based; parameters: dose 10 mg/kg; summary of the method: as §2
Mus musculus [17] = experiment: Compound was tested for the antimalarial activity in mice (Mus musculus), infected with Plasmodium yoelii NS., activity is expressed as the percent of parasitaemia observed in mice (Mus musculus) at end of 4-day test at a concentration of 10 mg/kg in experiment 1; assay type: functional, organism-based; parameters: dose 10 mg/kg; summary of the method: as §2
Mus musculus [18] = experiment: Antimalarial activity in mice (Mus musculus), infected with Plasmodium yoelii NS., activity is expressed as the percent of parasitaemia observed in mice (Mus musculus) at end of 4-day test at a concentration of 10 mg/kg in experiment 1; assay type: functional; summary of the method: as §2
Mus musculus [19] = experiment: Antimalarial activity in mice (Mus musculus), infected with Plasmodium berghei N. activity is expressed as the percent of parasitaemia observed in mice (Mus musculus) at end of 4-day test at a concentration of 10 mg/kg in experiment 1; assay type: functional; summary of the method: as §2
Mus musculus [20] = experiment: Antimalarial activity in mice (Mus musculus), infected with Plasmodium berghei N. activity is expressed as the percent of parasitaemia observed in mice (Mus musculus) at end of 4-day test at a concentration of 1 mg/kg in experiment 2; assay type: functional; summary of the method: as §2
Mus musculus [21] = experiment: Antimalarial activity in mice (Mus musculus), infected with Plasmodium yoelii NS. activity is expressed as the percent of parasitaemia observed in mice (Mus musculus) at end of 4-day test at a concentration of 10 mg/kg in experiment 2; assay type: functional; summary of the method: as §2
Mus musculus [22] = experiment: Antimalarial activity in mice (Mus musculus), infected with Plasmodium berghei N. activity is expressed as the percent of parasitaemia observed in mice (Mus musculus) at end of 4-day test at a concentration of 10 mg/kg in experiment 2; assay type: functional; summary of the method: as §2
Mus musculus [23] = experiment: Antimalarial activity in mice (Mus musculus), infected with Plasmodium berghei N. activity is expressed as the percent of parasitaemia observed in mice (Mus musculus) at end of 4-day test at a concentration of 1 mg/kg in experiment 1; assay type: functional; summary of the method: as §2
Mus musculus [24] = experiment: Antimalarial activity in mice (Mus musculus), infected with Plasmodium yoelii NS. activity is expressed as the percent of parasitaemia observed in mice (Mus musculus) at end of 4-day test at a concentration of 1 mg/kg in experiment 1; assay type: functional; summary of the method: as §2
Mus musculus [25] = experiment: Antimalarial activity in mice (Mus musculus), infected with Plasmodium yoelii NS., activity is expressed as the percent of parasitaemia observed in mice (Mus musculus) at end of 4 day test at a concentration of 1 mg/kg in experiment 2; assay type: functional; summary of the method: as §2

Compound: 7-Chloro-4-[[[2-[(N,N-methyl amino)]ferrocenyl]methyl]amino]quinoline; bis-(2,3-Dihydroxy-succinic acid) [listing 1 of 2 here]
- IC50 (Plasmodium falciparum [1]): 0.067 µg/mL
- IC50 (Plasmodium falciparum [2]): 0.177 µg/mL
- IC50 (Plasmodium falciparum [3]): 0.059 µg/mL
- Mortality [4]: 0
- IC50 (Plasmodium falciparum [5]): 0.057 µg/mL
- IC50 (Plasmodium falciparum [6]): 0.061 µg/mL
- IC50 (Plasmodium falciparum [7]): 0.16 µg/mL
- IC50 (Plasmodium falciparum [8]): 0.095 µg/mL
- Mortality [9]: 5

Compound: 7-Chloro-4-[[[2-[(N,N-methyl amino)]ferrocenyl]methyl]amino]quinoline; bis-(2,3-Dihydroxy-succinic acid) [listing 2 of 2 here]
- Parasitemia (Mus musculus [10]): 75.5%
- Parasitemia (Mus musculus [11]): 109%
- Parasitemia (Mus musculus [12]): 75.8%
- Parasitemia (Mus musculus [13]): 0%
- Parasitemia (Mus musculus [14]): 125%
- Parasitemia (Mus musculus [15]): 0%
- Parasitemia (Mus musculus [16]): 0%
- Parasitemia (Mus musculus [17]): 0.3%

Compound: CCN(CC)CCCC(C)Nc1ccnc2cc(Cl)ccc12 (stereo not given) [CHLOROQUINE]
- Parasitemia (Mus musculus [18]): 0%
- Parasitemia (Mus musculus [19]): 2.08%
- Parasitemia (Mus musculus [20]): 60.1%
- Parasitemia (Mus musculus [21]): 0%
- Parasitemia (Mus musculus [22]): 0.59%
- Parasitemia (Mus musculus [23]): 69.2%
- Parasitemia (Mus musculus [24]): 64.7%
- Parasitemia (Mus musculus [25]): 76.6%
